Series [1] deals with T1, 5-hydroxytryptamine receptor 1A (Rattus norvegicus, UniProt P19327).
T1 sequence (P19327 whole entry): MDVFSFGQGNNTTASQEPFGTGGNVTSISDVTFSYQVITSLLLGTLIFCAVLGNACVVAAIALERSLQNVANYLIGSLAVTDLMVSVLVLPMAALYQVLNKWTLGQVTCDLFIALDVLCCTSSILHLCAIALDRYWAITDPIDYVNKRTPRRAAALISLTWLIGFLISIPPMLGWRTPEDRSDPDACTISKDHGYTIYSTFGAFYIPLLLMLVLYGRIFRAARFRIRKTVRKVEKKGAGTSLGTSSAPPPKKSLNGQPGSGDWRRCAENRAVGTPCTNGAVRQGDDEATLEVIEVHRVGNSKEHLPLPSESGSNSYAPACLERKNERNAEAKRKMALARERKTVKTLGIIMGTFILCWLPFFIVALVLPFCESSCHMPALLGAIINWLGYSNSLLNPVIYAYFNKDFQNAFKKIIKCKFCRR
Nature of the series: In vitro displacement of radioactively labeled ligand [3H]8-OH-DPAT from 5-hydroxytryptamine 1A receptor site in CHO cells. In kind it is cell-based.

Another series concerns the target D(2) dopamine receptor (Rattus norvegicus, UniProt P61169). Kind of series: Displacement of [3H]U-86170 from Dopamine receptor D2. A digest of the protocol: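 Competition binding at cloned D2 receptors expressed in CHO-K1 cells, using the agonist [3H]U86170 (62 Ci/mmol, 2 nM) against 11 dilutions of test compound. IC50 was fitted to a one-site model by nonlinear least squares. Ki was obtained with the Cheng–Prusoff equation.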
(In general: Displacement assays read how much labelled ligand stays bound in the presence of the test substance.)

For series [2], the species on record is Rattus norvegicus. Kind of series: (§1) In vitro metabolic stability of the test compound was evaluated after incubation in the presence of freshly isolated rat hepatocytes. Type of series: functional, Hepatocyte. Also noted: reference not given here. A digest of the protocol: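 Rat hepatocytes were isolated by modified collagenase perfusion and incubated as suspensions (5 million cells/mL) with each compound at three concentrations. Parent loss was followed by HPLC. Initial rates gave apparent Vmax and Km by direct linear plot, with CLint = Vmax/Km. Stability is expressed relative to a reference compound incubated at the same time.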

Series [3] relates to Rattus norvegicus. Kind of series: postsynaptic effects was assessed by the increase in the locomotor activity (reversal of reserpine induced hypokinesia) during a 30 min period after subcutaneous administration using photocell motility meters at the dose of 0.8(micr oM/kg). Type of series: ADME, organism-based. As to conditions: in vivo, sc, 0.5 h. A digest of the protocol:
(§2)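 Reserpine 5 mg/kg sc was given 18 h before testing to male Sprague–Dawley rats. Test drug was given sc in the neck, and rats were placed singly in photocell motility meters. Accumulated counts were recorded over 30 min (mean, n = 4), with gross behaviour observed throughout. Student's t test was applied.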

Series [4] concerns Rattus norvegicus. Nature of the series: (§3) 5-HTP accumulation in limbic system was determined in vivo. In kind it is functional. A digest of the protocol: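 Male Sprague–Dawley rats (200–300 g), pretreated with reserpine 5 mg/kg sc 18 h before. Test drug given sc. 5-HTP measured in limbic brain tissue by HPLC with electrochemical detection. Dose–response curves were built from four to six dose levels (n = 4) for each substance and brain area. ED50 reported in μmol/kg sc.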

Series [5] deals with Rattus norvegicus. Nature of the series: in vivo effects on DA (dopamine) synthesis in cortex was reported after subcutaneous administration to reserpinized rats; inactive at a dose of 2.1. In kind it is functional, organism-based.
Series [6] has as its system Rattus norvegicus. Nature of the series: In vivo effects on DA (dopamine) synthesis in corps striatum was reported after subcutaneous administration to reserpinized rats; inactive at a dose of 2.1. In kind it is functional, organism-based.
The test system of series [7] is Rattus norvegicus. Nature of the series: In vivo effects on DA (dopamine) synthesis in corps striatum was reported after subcutaneous administration to reserpinized rats; inactive at a dose of 50. Type of series: functional, organism-based. A digest of the protocol:
(§4)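 Male Sprague–Dawley rats (200–300 g) given reserpine 5 mg/kg sc 18 h before; compounds sc in neck region, 5 mL/kg. DOPA accumulation in striatum or cortex measured by HPLC with electrochemical detection.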

Series [8] relates to Rattus norvegicus. Kind of series: in vivo effects on DA (dopamine) synthesis in cortex was reported after subcutaneous administration to reserpinized rats; inactive at a dose of 50. Type of series: functional, organism-based. A digest of the protocol: as §4
Series [9] has as its system Rattus norvegicus. Nature of the series: postsynaptic effects was assessed by the increase in the locomotor activity (reversal of reserpine induced hypokinesia) during a 30 min period after subcutaneous administration using photocell motility meters at the dose of 10(micro M/kg). In kind it is ADME, organism-based. As to conditions: in vivo, sc, 0.5 h. A digest of the protocol: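 Male Sprague–Dawley rats got reserpine 5 mg/kg sc in the neck 18 h before testing. Compound was given sc in the neck (5 mL/kg), and rats were placed singly in photocell motility meters. Accumulated counts were recorded over 30 min, mean ± SEM, n = 4, with Student's t test against reserpinized controls. Testing ran 9 a.m.–1 p.m.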

For series [10], the species on record is Rattus norvegicus. The series is described as §1. Type of series: ADME, Hepatocyte. The gist of the method:
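Rat hepatocytes were prepared by a modified collagenase perfusion method. Each compound was incubated at three concentrations in suspension at 5 million cells/mL. Initial rates were analysed by direct linear plot to give apparent Vmax and Km, and CLint = Vmax/Km. Rates were measured by HPLC and expressed relative to a reference compound incubated at the same time.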

Series [11] relates to Rattus norvegicus. The series is described as §3. In kind it is functional. A digest of the protocol:
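Male Sprague–Dawley rats (200–300 g) pretreated with reserpine 5 mg/kg sc 18 h beforehand; test drug given sc in neck, 5 mL/kg, neutral pH. 5-HTP in limbic system measured by HPLC with electrochemical detection.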
The source holds these as a separate data set.

In series [12] the test system is Rattus norvegicus. Nature of the series: in vivo effects on DA (dopamine) synthesis in cortex was reported after subcutaneous administration to reserpinized rats. In kind it is functional, organism-based.
In series [13] the test system is Rattus norvegicus. Kind of series: postsynaptic effects was assessed by the increase in the locomotor activity (reversal of reserpine induced hypokinesia) during a 30 min period after subcutaneous administration using photocell motility meters at the dose of 0.2 (mic roM/kg). Type of series: functional. The gist of the method: as §2
The test system of series [14] is Rattus norvegicus. Kind of series: In vivo effects on DA (dopamine) synthesis in corps striatum was reported after subcutaneous administration to reserpinized rats; I = inactive at highest dose 45 umol/kg. In kind it is functional, organism-based.
For series [15], the system named is Rattus norvegicus. Kind of series: postsynaptic effects was assessed by the increase in the locomotor activity (reversal of reserpine induced hypokinesia) during a 30 min period after subcutaneous administration using photocell motility meters at the dose of 3.1(micr oM/kg). In kind it is ADME, organism-based. Particulars: in vivo, sc, 0.5 h. A digest of the protocol:
as §2

Series [16] deals with Rattus norvegicus. Kind of series: in vivo effects on DA (dopamine) synthesis in cortex was reported after subcutaneous administration to reserpinized rats; inactive at a dose of 3.1. In kind it is functional, organism-based.
Series [17] deals with Rattus norvegicus. Kind of series: In vivo effects on DA (dopamine) synthesis in corps striatum was reported after subcutaneous administration to reserpinized rats; inactive at a dose of 3.1. Type of series: functional, organism-based.

SMILES strings stand for the structures. Activity calls are given as the source filed them. No cut-off for these calls is given here.

For orientation: Ki means a measure of affinity in units of concentration, obtained from inhibition or displacement. One may read the ED50 as the dose at which the effect has come halfway, by size or by number of responders.

Chain of D(2) dopamine receptor (P61169 whole entry): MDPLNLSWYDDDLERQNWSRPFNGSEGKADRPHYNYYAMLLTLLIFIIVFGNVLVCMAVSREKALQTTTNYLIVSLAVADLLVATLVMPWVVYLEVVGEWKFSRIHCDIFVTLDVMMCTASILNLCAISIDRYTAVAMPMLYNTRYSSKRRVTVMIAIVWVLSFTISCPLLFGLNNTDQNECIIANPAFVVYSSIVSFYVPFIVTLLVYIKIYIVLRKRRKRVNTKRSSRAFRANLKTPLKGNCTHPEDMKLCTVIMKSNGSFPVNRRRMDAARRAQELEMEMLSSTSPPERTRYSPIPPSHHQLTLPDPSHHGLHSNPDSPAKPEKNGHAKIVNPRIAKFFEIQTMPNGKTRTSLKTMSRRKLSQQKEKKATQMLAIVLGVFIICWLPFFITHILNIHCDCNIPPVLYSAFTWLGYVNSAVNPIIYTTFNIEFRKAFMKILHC

Regarding `CCCN1CC[C@H]2c3c(cccc3C(C)=O)CC[C@H]21`, the results for the inhibition constant Ki (in series [1]; at D(2) dopamine receptor) were 0.4 nM and 91 nM, respectively. Besides, in the series listed under Rattus norvegicus [2], the Metabolic stability is on record as 0.13. The Locomotor activity in the series with Rattus norvegicus [3] is given as 115. The molecule further gave an ED50 in the series with Rattus norvegicus [4] of 0.0125 µmol/kg. The ED50 result in the series with Rattus norvegicus [5] and in the series on Rattus norvegicus [6] was “inactive” each time.

As for `CCCNC(=O)c1cccc2c1[C@@H]1CCN(CCC)[C@@H]1CC2`, the inhibitory constant (Ki) was 52 nM in series [1] and over 1000 nM at D(2) dopamine receptor. Further, the ED50 result in the series with Rattus norvegicus [7] and with Rattus norvegicus [8] was “inactive” in each case. In addition, the Locomotor activity in the series with Rattus norvegicus [9] is given as 58. This molecule registered a median effective dose (ED50) in the series on Rattus norvegicus [4] of 4 µmol/kg.

For `CCCN(CCC)C1CCc2cccc(O)c2C1` (stereo unspecified) [8-OH-DPAT], the Metabolic stability in the series listed under Rattus norvegicus [10] turned out to be 0.16. At D(2) dopamine receptor, this molecule showed a Ki of 86 nM. The same molecule had a 50% effective dose (ED50) with Rattus norvegicus [11] of 0.052 µmol/kg. For the same molecule, the ED50 result with Rattus norvegicus [12] and with Rattus norvegicus [14] was “inactive” in each case. In addition, the Locomotor activity in the series with Rattus norvegicus [13] turned out to be 66.

On to `CCCC(=O)c1cccc2c1[C@@H]1CCN(CCC)[C@@H]1CC2`, for which the values for the Ki (in series [1]; at D(2) dopamine receptor) were 0.7 nM and 22 nM, respectively. Also, the Metabolic stability in the series filed under Rattus norvegicus [2] is 0.05. Moreover, the Locomotor activity in the series with Rattus norvegicus [15] was determined as 631. The molecule further returned a 50% effective dose (ED50) with Rattus norvegicus [4] of 0.26 µmol/kg. The ED50 entry with Rattus norvegicus [16] and in the series on Rattus norvegicus [17] was “inactive” each time.

(Values after ChEMBL document CHEMBL1128248, “C-9 and N-substituted analogs of cis-(3aR)-(-)-2,3,3a,4,5,9b-hexahydro-3- propyl-1H-benz[e]indole-9-carboxamide: 5-HT1A receptor agonists with various degrees of metabolic stability” (J Med Chem, 1995).)
